Series [1] has as its system Rattus norvegicus. As to the kind of experiment: Inhibition of water intake in rat dipsogenia model at 10 mg/kg, po. It counts as functional, organism-based. Details: dose 10 mg/kg.
The target in series [2] is Histamine H2 receptor (Homo sapiens) (UniProt P25021). As to the kind of experiment: Displacement of [3H]-tiotidine from human histamine H2 receptor. Details: concentration or dose not given beside the values. Conditions: concentration not given here. In outline:
(§1)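 Radioligand displacement assays, single determination (n = 1) each: [3H]-mepyramine at H1, [3H]-tiotidine at H2, [3H]-histamine at H4.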
A general note: Loss of bound radioactivity is the signal in a displacement assay; it reports binding, not function.

Series [3] can be described thus: Intrinsic clearance in rat liver microsomes. Type of series: ADME, Microsome. On the technique in general: Liver microsomes are vesicles of endoplasmic reticulum, rich in cytochrome P450 enzymes.
Series [4] concerns the target T1, Histamine H3 receptor (Homo sapiens, UniProt Q9Y5N1). As to the kind of experiment: Displacement of [3H]-RAMH from human histamine H3 receptor.
The target in a further series is Cytochrome P450 3A4 (Homo sapiens, UniProt P08684). As to the kind of experiment: Inhibition of CYP3A4. It counts as ADME.
Sequence of Cytochrome P450 3A4 (P08684 whole entry): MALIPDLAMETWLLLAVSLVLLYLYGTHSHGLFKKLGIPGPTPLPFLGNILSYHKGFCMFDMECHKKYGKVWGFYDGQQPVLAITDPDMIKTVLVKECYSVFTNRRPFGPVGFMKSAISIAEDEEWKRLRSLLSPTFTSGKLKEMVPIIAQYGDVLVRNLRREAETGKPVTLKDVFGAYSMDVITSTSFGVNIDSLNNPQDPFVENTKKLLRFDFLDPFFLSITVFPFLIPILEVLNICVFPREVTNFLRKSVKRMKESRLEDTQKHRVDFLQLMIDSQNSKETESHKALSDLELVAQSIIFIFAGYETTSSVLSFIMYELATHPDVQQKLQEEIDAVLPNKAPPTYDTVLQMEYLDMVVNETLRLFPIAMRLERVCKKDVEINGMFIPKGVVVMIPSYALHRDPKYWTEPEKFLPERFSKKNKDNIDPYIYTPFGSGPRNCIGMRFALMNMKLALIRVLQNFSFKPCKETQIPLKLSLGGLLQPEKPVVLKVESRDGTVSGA
For a further series, the target named is Cytochrome P450 2D6 (Homo sapiens, UniProt P10635). As to the kind of experiment: Inhibition of CYP2D6. Type of series: ADME.
Sequence of Cytochrome P450 2D6 (P10635 whole entry): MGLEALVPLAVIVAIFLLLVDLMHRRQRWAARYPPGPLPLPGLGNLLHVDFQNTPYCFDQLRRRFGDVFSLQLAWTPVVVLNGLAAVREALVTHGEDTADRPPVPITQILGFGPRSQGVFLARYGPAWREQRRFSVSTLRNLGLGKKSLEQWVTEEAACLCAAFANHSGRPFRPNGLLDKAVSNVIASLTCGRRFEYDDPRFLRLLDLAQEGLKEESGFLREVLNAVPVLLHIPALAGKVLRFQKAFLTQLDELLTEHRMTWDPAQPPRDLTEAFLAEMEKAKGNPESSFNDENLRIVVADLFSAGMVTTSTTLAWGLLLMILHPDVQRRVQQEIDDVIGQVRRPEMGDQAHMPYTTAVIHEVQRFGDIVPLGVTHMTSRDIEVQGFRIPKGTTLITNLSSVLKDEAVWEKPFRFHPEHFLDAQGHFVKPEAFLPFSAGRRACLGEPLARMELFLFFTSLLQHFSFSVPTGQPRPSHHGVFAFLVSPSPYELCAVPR
The test system of series [5] is Rattus norvegicus. As to the kind of experiment: Toxicity in rat assessed as change in behavioral effect at 10 mg/kg, po measured for 1 hr. Type of series: organism-based. The arrangement: dose 10 mg/kg, route oral. Conditions: in vivo.
Series [6] concerns the target T1, Histamine H3 receptor. As to the kind of experiment: Inverse agonist activity at human recombinant histamine H3 receptor assessed as effect on [35S]GTPgammaS binding. Type of series: functional. In general terms: Binding of GTPγS marks nucleotide exchange on a G protein.
Series [7] in a line: Intrinsic clearance in human liver microsomes. Type of series: ADME, Microsome.
For series [8], the system named is Rattus norvegicus. As to the kind of experiment: Inhibition of (R)-alpha-methyl histamine-induced increased water intake in rat dipsogenia model at 10 mg/kg, po. It counts as functional.
A short description of series [9]: Lipophilicity, log D of the compound at pH 7.4. Type of series: physicochemical. Conditions: buffer.
Series [10] concerns the target T2, Histamine H3 receptor (Rattus norvegicus, UniProt Q9QYN8). As to the kind of experiment: Binding affinity to rat histamine H3 receptor.
In another series the target is Cytochrome P450 2C9 (Homo sapiens, UniProt P11712). As to the kind of experiment: Inhibition of CYP2C9. It counts as ADME.
Sequence of Cytochrome P450 2C9 (P11712 whole entry): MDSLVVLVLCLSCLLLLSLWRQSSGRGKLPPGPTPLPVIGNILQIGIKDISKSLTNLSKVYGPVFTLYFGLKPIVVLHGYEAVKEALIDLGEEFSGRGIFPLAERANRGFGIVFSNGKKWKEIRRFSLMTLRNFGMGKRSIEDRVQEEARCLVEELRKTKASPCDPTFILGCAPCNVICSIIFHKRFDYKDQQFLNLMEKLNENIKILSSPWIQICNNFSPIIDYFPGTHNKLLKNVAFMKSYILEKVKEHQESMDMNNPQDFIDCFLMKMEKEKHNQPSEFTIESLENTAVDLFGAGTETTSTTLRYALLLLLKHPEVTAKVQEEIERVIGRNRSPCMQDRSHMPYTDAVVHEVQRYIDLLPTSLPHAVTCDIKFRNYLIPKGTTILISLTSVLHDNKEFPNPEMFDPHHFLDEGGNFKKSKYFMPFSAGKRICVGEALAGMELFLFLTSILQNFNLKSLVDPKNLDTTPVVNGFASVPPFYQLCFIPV
The target in series [11] is T2, Histamine H3 receptor. As to the kind of experiment: Inverse agonist activity at rat histamine H3 receptor. It counts as functional.
Series [12] addresses Histamine H4 receptor (Homo sapiens) (UniProt Q9H3N8). As to the kind of experiment: Displacement of [3H]-histamine from human histamine H4 receptor. The arrangement: concentration or dose not given beside the values. Conditions: concentration not given here. In short, it runs like this: as §1
Series [13] is described as follows: Aqueous solubility of the compound in 0.05 M phosphate buffer at pH 6.5. It counts as physicochemical.
In series [14] the target is Histamine H1 receptor (Homo sapiens) (UniProt P35367). As to the kind of experiment: Displacement of [3H]-mepyramine from human histamine H1 receptor. Conditions: concentration not given here. Details: concentration or dose not given beside the values. In short, it runs like this: as §1
Sequence of Histamine H1 receptor (Homo sapiens) (P35367 whole entry): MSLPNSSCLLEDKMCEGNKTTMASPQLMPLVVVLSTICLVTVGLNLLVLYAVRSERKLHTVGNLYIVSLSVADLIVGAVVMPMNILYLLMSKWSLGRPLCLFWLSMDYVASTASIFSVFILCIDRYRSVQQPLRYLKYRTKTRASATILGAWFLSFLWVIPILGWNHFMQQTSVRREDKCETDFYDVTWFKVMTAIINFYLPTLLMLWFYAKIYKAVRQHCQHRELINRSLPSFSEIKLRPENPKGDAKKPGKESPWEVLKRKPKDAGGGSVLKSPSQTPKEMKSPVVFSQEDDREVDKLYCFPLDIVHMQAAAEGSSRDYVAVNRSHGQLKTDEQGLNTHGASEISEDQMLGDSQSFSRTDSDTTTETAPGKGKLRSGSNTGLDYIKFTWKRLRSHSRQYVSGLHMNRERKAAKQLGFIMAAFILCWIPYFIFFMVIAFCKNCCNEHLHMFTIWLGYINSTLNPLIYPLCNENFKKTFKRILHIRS
The target of series [15] is T1, Histamine H3 receptor. Conditions: 3 uM.

≈ marks a conversion by molar mass, not a printed value. Calls of active or inactive are those of the source. The rule behind the calls is not given here.

In general, inhibition refers to the drop in the measured response relative to a control, in per cent. The microsomal CLint is the rate of metabolic loss divided by the concentration. In general, Ki refers to the dissociation constant of the complex between target and ligand, obtained from inhibition or displacement. What is called IC50 is the concentration needed to halve the response being measured. As usually defined, the EC50 is the concentration at which the effect is half-maximal. The term inhibition in vivo denotes the share of the control response that was lost under treatment. Usually logD stands for lipophilicity at a set pH, counting ionised and neutral species. The solubility is how much of the substance goes into solution per volume.

T1 sequence (Q9Y5N1 whole entry): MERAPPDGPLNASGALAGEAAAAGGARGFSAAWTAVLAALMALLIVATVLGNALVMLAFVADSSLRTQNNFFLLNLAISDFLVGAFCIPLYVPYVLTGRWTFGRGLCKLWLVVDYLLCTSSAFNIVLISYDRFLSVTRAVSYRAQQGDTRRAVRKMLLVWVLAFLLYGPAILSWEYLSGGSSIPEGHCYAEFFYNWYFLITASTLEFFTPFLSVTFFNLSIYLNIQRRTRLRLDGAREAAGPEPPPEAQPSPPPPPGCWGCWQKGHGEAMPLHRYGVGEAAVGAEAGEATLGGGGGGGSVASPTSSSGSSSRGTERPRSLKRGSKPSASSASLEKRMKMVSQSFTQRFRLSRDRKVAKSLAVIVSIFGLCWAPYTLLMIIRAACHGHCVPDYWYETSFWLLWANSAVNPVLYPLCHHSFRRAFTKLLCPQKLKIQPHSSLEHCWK
Sequence of Histamine H2 receptor (Homo sapiens) (P25021 whole entry): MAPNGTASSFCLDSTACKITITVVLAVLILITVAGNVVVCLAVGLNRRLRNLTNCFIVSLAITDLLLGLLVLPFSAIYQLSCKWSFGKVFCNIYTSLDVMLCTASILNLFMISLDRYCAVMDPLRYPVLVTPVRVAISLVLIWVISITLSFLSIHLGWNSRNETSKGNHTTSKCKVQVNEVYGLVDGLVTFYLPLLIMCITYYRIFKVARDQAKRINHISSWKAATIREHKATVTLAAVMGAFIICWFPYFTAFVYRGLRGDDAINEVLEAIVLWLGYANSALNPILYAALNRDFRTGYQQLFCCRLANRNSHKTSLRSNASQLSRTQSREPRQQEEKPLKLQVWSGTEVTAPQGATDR
Sequence of Histamine H4 receptor (Homo sapiens) (Q9H3N8 whole entry): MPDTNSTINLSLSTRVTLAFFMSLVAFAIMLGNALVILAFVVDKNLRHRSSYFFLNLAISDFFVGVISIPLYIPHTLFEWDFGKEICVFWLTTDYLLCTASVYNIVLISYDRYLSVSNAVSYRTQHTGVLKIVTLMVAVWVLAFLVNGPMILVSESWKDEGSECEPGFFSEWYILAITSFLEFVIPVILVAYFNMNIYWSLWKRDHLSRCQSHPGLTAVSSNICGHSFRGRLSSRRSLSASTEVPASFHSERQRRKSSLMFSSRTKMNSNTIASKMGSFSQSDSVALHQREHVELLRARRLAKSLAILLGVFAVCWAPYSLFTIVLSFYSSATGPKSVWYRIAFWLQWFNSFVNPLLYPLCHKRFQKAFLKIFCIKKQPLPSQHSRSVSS
T2 sequence (Q9QYN8 whole entry): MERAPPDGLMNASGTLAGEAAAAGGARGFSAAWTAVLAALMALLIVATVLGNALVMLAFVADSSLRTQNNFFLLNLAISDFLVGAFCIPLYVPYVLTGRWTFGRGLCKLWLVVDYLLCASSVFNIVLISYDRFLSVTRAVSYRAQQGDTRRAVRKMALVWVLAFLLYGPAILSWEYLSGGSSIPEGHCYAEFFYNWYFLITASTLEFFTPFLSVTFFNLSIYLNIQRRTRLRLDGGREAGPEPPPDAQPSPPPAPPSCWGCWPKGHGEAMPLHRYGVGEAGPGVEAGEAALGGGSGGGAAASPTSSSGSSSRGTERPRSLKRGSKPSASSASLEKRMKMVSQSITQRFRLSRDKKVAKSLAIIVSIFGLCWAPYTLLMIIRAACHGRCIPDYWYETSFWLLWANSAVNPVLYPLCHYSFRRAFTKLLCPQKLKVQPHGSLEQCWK

`CC(C)N1CCC(Oc2ccc3c(c2)cc2n3C[C@@H](C)N(CC3CC3)C2=O)CC1`: the inhibition result in the series on Rattus norvegicus [1] was “inactive”. Besides, the inhibition is 8% in [2], 12% in series [12] and 3% in series [14]. In addition, the intrinsic clearance (microsomal CLint) is 10 µL/min/mg in series [3] and 6 µL/min/mg in series [7]. The Ki at Histamine H3 receptor [4] is 5 nM; at Histamine H3 receptor [10], 12 nM. Also, the IC50 at Cytochrome P450 3A4, at Cytochrome P450 2D6 and on Cytochrome P450 2C9 was over 50000 nM throughout. The Activity result with Rattus norvegicus [5] is “Non-toxic”. In addition, the concentration giving a half-maximal response (EC50) at Histamine H3 receptor [6] and at Histamine H3 receptor [11] was 18 nM each time. In the series with Rattus norvegicus [8], this compound showed an inhibition in vivo at 10 mg/kg of 64%. This compound yielded a logD in series [9] of 1.4. This compound also displayed a solubility in series [13] of over 441 µg/mL.

As to `CC(C)N1CCC(Oc2cc3cc4n(c3cc2Br)[C@@H](C)CN(CC2CC2)C4=O)CC1`, the inhibition in series [2] is -3%; in [12], 1%; in [14] it was 10%. Besides, the figures for the microsomal CLint in [3] and in series [7] were 20 µL/min/mg and 7 µL/min/mg, respectively. The same compound came in with an inhibitory constant (Ki) on Histamine H3 receptor [4] of 2 nM. Further, the IC50 against Cytochrome P450 3A4, against Cytochrome P450 2D6 and against Cytochrome P450 2C9 was over 50000 nM each time. Also, on Histamine H3 receptor [6], the EC50 was found to be 2 nM. The logD in [9] was 2.32. This compound also gave a solubility in series [13] of 506 µg/mL (≈ 1070 µM).

In the case of `CC(C)N1CCC(Oc2ccc3c(c2)cc2n3CCN(Cc3ccncc3)C2=O)CC1`, the microsomal CLint in series [3] turned out to be 27 µL/min/mg; in series [7], 8 µL/min/mg. Besides, the Ki at Histamine H3 receptor [4] came out at 5 nM. Moreover, the IC50 at Cytochrome P450 3A4 was 6000 nM; against Cytochrome P450 2D6 it was over 50000 nM; at Cytochrome P450 2C9 it was over 50000 nM. Besides, at Histamine H3 receptor [6], the EC50 stood at 12 nM. For the same compound, the logD in series [9] turned out to be 0.64. In addition, the inhibition came to 3% in [12] and 4% in [14]. The compound further registered a solubility in series [13] of over 456 µg/mL.

Consider `CC(C)N1CCC(Oc2ccc3c(c2)cc2n3CCN(C)C2=O)CC1`, for which the figures for the inhibition in [2], in series [12] and in series [14] were 11%, 0% and -4%, respectively. For the same compound, the microsomal CLint in series [3] is 23 µL/min/mg; in series [7], 1 µL/min/mg. The same compound returned a Ki on Histamine H3 receptor [4] of 31 nM. The IC50 against Cytochrome P450 3A4 is over 50000 nM; at Cytochrome P450 2D6, 15000 nM; on Cytochrome P450 2C9, over 50000 nM. In addition, the EC50 on Histamine H3 receptor [6] was 48 nM. In series [9], this compound showed a logD of 0.13. In [13], the solubility is over 455 µg/mL.

The compound `CC(C)N1CCC(Oc2ccc3[nH]c4c(c3c2)CCNC4=O)CC1` yielded a Ki at Histamine H3 receptor [4] of over 3000 nM. Moreover, the inhibition on Histamine H3 receptor [15] worked out at 35%.

In the case of `CC(C)N1CCC(Oc2ccc3c(c2)cc(C(=O)N2CCC(F)(F)CC2)n3C(C)C)CC1`, the inhibition in series [2] was -6%; in [12], 7%; in series [14] it was 9%. Moreover, the microsomal CLint in [3] worked out at 12 µL/min/mg; in series [7] it was 4 µL/min/mg. The compound also gave a Ki on Histamine H3 receptor [4] of 2 nM. Moreover, the IC50 against Cytochrome P450 3A4 is over 50000 nM; on Cytochrome P450 2D6, 5000 nM; against Cytochrome P450 2C9 it was over 50000 nM. The concentration giving a half-maximal response (EC50) at Histamine H3 receptor [6] is 2 nM. This compound also returned a logD in series [9] of 1.67. The solubility in series [13] is over 589 µg/mL.

For the compound `CC(C)N1CCC(Oc2ccc3c(c2)cc2n3C[C@@H](C)NC2=O)CC1`, the figures for the inhibition in series [2], in [12] and in series [14] were 13%, 7% and 2%, respectively. Moreover, the microsomal CLint in series [3] stood at 10 µL/min/mg; in [7] it was 7 µL/min/mg. This compound displayed a Ki on Histamine H3 receptor [4] of 9 nM. The IC50 at Cytochrome P450 3A4, at Cytochrome P450 2D6 and against Cytochrome P450 2C9 was over 50000 nM throughout. Moreover, the EC50 at Histamine H3 receptor [6] amounted to 46 nM. This compound showed a logD in [9] of 0.28. In series [13], this compound yielded a solubility of 284 µg/mL (≈ 832 µM).

Consider `CC(C)N1CCC(Oc2ccc3c(c2)cc2n3CCN(CCO)C2=O)CC1`, for which the inhibition was 14% in series [2], -5% in [12] and -1% in [14]. The figures for the microsomal CLint in series [3] and in series [7] were 11 µL/min/mg and 9 µL/min/mg, respectively. Moreover, the Ki on Histamine H3 receptor [4] was found to be 46 nM. The half-inhibitory concentration (IC50) at Cytochrome P450 3A4 is over 50000 nM; against Cytochrome P450 2D6, 900 nM; on Cytochrome P450 2C9, over 50000 nM. In addition, the EC50 on Histamine H3 receptor [6] came out at 56 nM. For the same compound, the pH-dependent lipophilicity (logD) in series [9] was -0.25. In series [13], this compound came in with a solubility of over 406 µg/mL.

Consider `CC(C)N1CCC(Oc2ccc3c(c2)cc2n3CCN(Cc3ccc(F)cc3)C2=O)CC1`, for which the results for the inhibition in [2], in [12] and in series [14] were -3%, 1% and 17%, respectively. Besides, the microsomal CLint in [3] amounted to 17 µL/min/mg; in series [7] it was 5 µL/min/mg. At Histamine H3 receptor [4], the affinity, expressed as Ki, was 7 nM. Moreover, the IC50 against Cytochrome P450 3A4 was over 50000 nM; at Cytochrome P450 2D6, 35000 nM; against Cytochrome P450 2C9 it was over 50000 nM. Also, at Histamine H3 receptor [6], the EC50 came out at 14 nM. Besides, the logD in [9] worked out at 2.06. The solubility in [13] is 382 µg/mL (≈ 877 µM).

These data come from ChEMBL document CHEMBL1255546, “Discovery of potent and selective histamine H3 receptor inverse agonists based on the 3,4-dihydro-2H-pyrazino[1,2-a]indol-1-one scaffold” (Bioorg Med Chem Lett, 2010).
